# Data published in ChEMBL document CHEMBL1157665, “Novel 4-thiazolidinone derivatives as potential antifungal and antibacterial drugs” (2010).
# Experiments:
# Aspergillus niger [1] = test: Antifungal activity against Aspergillus niger ATCC 6275 after 72 hrs by serial sub-cultivation method; assay type: functional; details: ATCC 6275, 72 h
# How it was run: (§1)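 MFC was found by serial sub-cultivation of 2 µl into plates holding 100 µl broth per well, then incubation 72 h at 28 °C. MFC is the lowest concentration with no visible growth, taken as 99.5% killing of the original inoculum. Spore inocula came from malt agar cultures washed with 0.85% saline and 0.1% Tween 80.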
# Aspergillus versicolor [2] = test: Antifungal activity against Aspergillus versicolor ATCC 11730 after 72 hrs by serial dilution method; assay type: functional; details: ATCC 11730, 72 h
# How it was run: (§2)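 Fungi were kept on malt agar at 4 °C and sub-cultured monthly. Spores were washed off the agar with sterile 0.85% saline containing 0.1% Tween 80 (v/v). Modified microdilution in 96-well plates. MIC is the lowest concentration with no visible growth under the binocular microscope. Inoculum checked on malt agar for contamination and validity.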
# Aspergillus versicolor [3] = test: Antifungal activity against Aspergillus versicolor ATCC 11730 after 72 hrs by serial sub-cultivation method; assay type: functional; details: ATCC 11730, 72 h; how it was run: as §1
# Aspergillus flavus [4] = test: Antifungal activity against Aspergillus flavus ATCC 9643 after 72 hrs by serial dilution method; assay type: functional; details: ATCC 9643, 72 h; how it was run: as §2
# Aspergillus flavus [5] = test: Antifungal activity against Aspergillus flavus ATCC 9643 after 72 hrs by serial sub-cultivation method; assay type: functional; details: ATCC 9643, 72 h; how it was run: as §1
# Fulvia fulva [6] = test: Antifungal activity against Fulvia fulva TK 5318 after 72 hrs by serial dilution method; assay type: functional; details: TK 5318, 72 h; how it was run: as §2
# Fulvia fulva [7] = test: Antifungal activity against Fulvia fulva TK 5318 after 72 hrs by serial sub-cultivation method; assay type: functional; details: TK 5318, 72 h; how it was run: as §1
# Bacillus cereus [8] = test: Antibacterial activity against Bacillus cereus clinical isolate after 24 hrs; assay type: functional
# How it was run: (§3)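 Broth microdilution MIC in 96-well plates. Compounds in LB broth with bacterial inoculum of 1.0 × 10^4 cfu per well, from suspensions adjusted with sterile saline to 1.0 × 10⁵ CFU/ml. Incubated 24 h at […] as printed. MIC taken as the lowest concentration with no visible growth under the binocular microscope. OD at 655 nm also read against blank. Streptomycin and ampicillin as positive controls. Duplicate, repeated three times.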
# Bacillus cereus [9] = test: Antibacterial activity against Bacillus cereus clinical isolate after 72 hrs by serial sub-cultivation method; assay type: functional
# How it was run: (§4)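 MBC was found by serial sub-cultivation of 2 µl from the MIC wells into plates holding 100 µl broth per well, then incubation for 72 h. MBC is the lowest concentration with no visible growth, i.e. 99.5% killing of the original inoculum. Bacterial inoculum was 1.0 × 10^4 cfu per well in LB broth. Duplicate, repeated three times.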
# Micrococcus flavus [10] = test: Antibacterial activity against Micrococcus flavus ATCC 10240 after 24 hrs; assay type: functional; details: ATCC 10240, 24 h; how it was run: as §3
# Micrococcus flavus [11] = test: Antibacterial activity against Micrococcus flavus ATCC 10240 after 72 hrs by serial sub-cultivation method; assay type: functional; details: ATCC 10240, 72 h; how it was run: as §4
# Staphylococcus aureus [12] = test: Antibacterial activity against Staphylococcus aureus ATCC 6538 after 24 hrs; assay type: functional; details: ATCC 6538, 24 h; how it was run: as §3
# Staphylococcus aureus [13] = test: Antibacterial activity against Staphylococcus aureus ATCC 6538 after 72 hrs by serial sub-cultivation method; assay type: functional; details: ATCC 6538, 72 h; how it was run: as §4
# Escherichia coli [14] = test: Antibacterial activity against Escherichia coli ATCC 35210 after 24 hrs; assay type: functional; details: ATCC 35210, 24 h; how it was run: as §3
# Escherichia coli [15] = test: Antibacterial activity against Escherichia coli ATCC 35210 after 72 hrs by serial sub-cultivation method; assay type: functional; details: ATCC 35210, 72 h; how it was run: as §4
# Pseudomonas aeruginosa [16] = test: Antibacterial activity against Pseudomonas aeruginosa ATCC 27853 after 24 hrs; assay type: functional; details: ATCC 27853, 24 h; how it was run: as §3
# Pseudomonas aeruginosa [17] = test: Antibacterial activity against Pseudomonas aeruginosa ATCC 27853 after 72 hrs by serial sub-cultivation method; assay type: functional; details: ATCC 27853, 72 h; how it was run: as §4
# Proteus mirabilis [18] = test: Antibacterial activity against Proteus mirabilis after 24 hrs; assay type: functional; how it was run: as §3
# Proteus mirabilis [19] = test: Antibacterial activity against Proteus mirabilis after 72 hrs by serial sub-cultivation method; assay type: functional; how it was run: as §4
# Salmonella typhimurium [20] = test: Antibacterial activity against Salmonella Typhimurium ATCC 13311 after 24 hrs; assay type: functional, Salmonella enterica subsp. enterica serovar Typhimurium; details: Salmonella enterica, ATCC 13311, 24 h; how it was run: as §3
# Salmonella typhimurium [21] = test: Antibacterial activity against Salmonella Typhimurium ATCC 13311 after 72 hrs by serial sub-cultivation method; assay type: functional, Salmonella enterica subsp. enterica serovar Typhimurium; details: Salmonella enterica, ATCC 13311, 72 h; how it was run: as §4
# Listeria monocytogenes [22] = test: Antibacterial activity against Listeria monocytogenes NCTC 7973 after 24 hrs; assay type: functional; details: NCTC 7973, 24 h; how it was run: as §3
# Listeria monocytogenes [23] = test: Antibacterial activity against Listeria monocytogenes NCTC 7973 after 72 hrs by serial sub-cultivation method; assay type: functional; details: NCTC 7973, 72 h; how it was run: as §4
# Talaromyces funiculosus [24] = test: Antifungal activity against Penicillium funiculosum ATCC 36839 after 72 hrs by serial dilution method; assay type: functional; details: ATCC 36839, 72 h; how it was run: as §2
# Talaromyces funiculosus [25] = test: Antifungal activity against Penicillium funiculosum ATCC 36839 after 72 hrs by serial sub-cultivation method; assay type: functional; details: ATCC 36839, 72 h; how it was run: as §1
# Penicillium ochrochloron [26] = test: Antifungal activity against Penicillium ochrochloron ATCC 9112 after 72 hrs by serial dilution method; assay type: functional; details: ATCC 9112, 72 h; how it was run: as §2
# Penicillium ochrochloron [27] = test: Antifungal activity against Penicillium ochrochloron ATCC 9112 after 72 hrs by serial sub-cultivation method; assay type: functional; details: ATCC 9112, 72 h; how it was run: as §1
# Trichoderma viride [28] = test: Antifungal activity against Trichoderma viride IAM 5061 after 72 hrs by serial dilution method; assay type: functional; details: IAM 5061, 72 h; how it was run: as §2
# Trichoderma viride [29] = test: Antifungal activity against Trichoderma viride IAM 5061 after 72 hrs by serial sub-cultivation method; assay type: functional; details: IAM 5061, 72 h; how it was run: as §1
# Aspergillus niger [30] = test: Antifungal activity against Aspergillus niger ATCC 6275 after 72 hrs by serial dilution method; assay type: functional; details: ATCC 6275, 72 h; how it was run: as §2
# Aspergillus fumigatus [31] = test: Antifungal activity against Aspergillus fumigatus plant isolate after 72 hrs by serial dilution method
# Aspergillus fumigatus [32] = test: Antifungal activity against Aspergillus fumigatus plant isolate after 72 hrs by serial sub-cultivation method
Structure (SMILES),MFC (Aspergillus niger [1]) [µM],MIC (Aspergillus versicolor [2]) [µM],MFC (Aspergillus versicolor [3]) [µM],MIC (Aspergillus flavus [4]) [µM],MIC (Bacillus cereus [8]) [µM],MBC (Bacillus cereus [9]) [µM],MIC (Micrococcus flavus [10]) [µM],MBC (Micrococcus flavus [11]) [µM],MIC (Staphylococcus aureus [12]) [µM],MBC (Staphylococcus aureus [13]) [µM],MIC (Escherichia coli [14]) [µM],MBC (Escherichia coli [15]) [µM],MIC (Pseudomonas aeruginosa [16]) [µM],MBC (Pseudomonas aeruginosa [17]) [µM],MIC (Proteus mirabilis [18]) [µM],MBC (Proteus mirabilis [19]) [µM],MIC (Salmonella typhimurium [20]) [µM],MBC (Salmonella typhimurium [21]) [µM],MIC (Listeria monocytogenes [22]) [µM],MBC (Listeria monocytogenes [23]) [µM],further results
O=C1N/C(=N/c2nc(C34CC5CC(CC(C5)C3)C4)cs2)S/C1=C\c1ccc([N+](=O)[O-])cc1,21.5,16.1,21.5,16.1,21.5,21.5,21.5,21.5,16.1,43,21.5,43,21.5,43,43,64.5,21.5,21.5,21.5,43,MFC (Aspergillus flavus [5]): 21.5 µM; MIC (Fulvia fulva [6]): 16.1 µM; MFC (Fulvia fulva [7]): 21.5 µM; MIC (Talaromyces funiculosus [24]): 21.5 µM; MFC (Talaromyces funiculosus [25]): 21.5 µM; MIC (Penicillium ochrochloron [26]): 16.1 µM; MFC (Penicillium ochrochloron [27]): 21.5 µM; MIC (Trichoderma viride [28]): 10.8 µM; MFC (Trichoderma viride [29]): 21.5 µM; MIC (Aspergillus niger [30]): 10.8 µM; MIC (Aspergillus fumigatus [31]): 16.1 µM; MFC (Aspergillus fumigatus [32]): 21.5 µM
COc1cc(/C=C2\S/C(=N\c3nc(C45CC6CC(CC(C6)C4)C5)cs3)NC2=O)ccc1O,21.9,16.4,21.9,16.4,11,21.9,11,21.9,21.9,43.8,11,16.4,16.4,43.8,43.8,65.7,21.9,43.8,11,21.9,MFC (Aspergillus flavus [5]): 21.9 µM; MIC (Fulvia fulva [6]): 11 µM; MFC (Fulvia fulva [7]): 21.9 µM; MIC (Talaromyces funiculosus [24]): 16.4 µM; MFC (Talaromyces funiculosus [25]): 21.9 µM; MIC (Penicillium ochrochloron [26]): 16.4 µM; MFC (Penicillium ochrochloron [27]): 21.9 µM; MIC (Trichoderma viride [28]): 11 µM; MFC (Trichoderma viride [29]): 21.9 µM; MIC (Aspergillus niger [30]): 16.4 µM; MIC (Aspergillus fumigatus [31]): 16.4 µM; MFC (Aspergillus fumigatus [32]): 21.9 µM
CN[C@@H]1[C@H](O[C@H]2[C@H](O[C@H]3[C@H](O)[C@@H](O)[C@H](N=C(N)N)[C@@H](O)[C@@H]3N=C(N)N)O[C@@H](C)[C@]2(O)C=O)O[C@@H](CO)[C@H](O)[C@H]1O [STREPTOMYCIN],,,,,43,86,86,172,172,344,172,344,172,344,172,344,172,344,258,516,
